# Screening results deposited in PubChem BioAssay by several laboratories.
# CHT allo act – CHT positive allosteric modulators, primary screen, cell-based, membrane potential dye, choline EC20; High affinity choline transporter 1 (Homo sapiens), Q9GZV3; CHT-expressing cells; stronger effect = higher value; LV-AA mutant CHT in HEK293 cells; B-score at 10 µM; actives 0.49% (n = 310,000);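 active means initial fluorescence not abnormally high and integrated response B-score, plate-corrected, over 3 SD above library mean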
# Target sequence (Q9GZV3 whole entry, looked up): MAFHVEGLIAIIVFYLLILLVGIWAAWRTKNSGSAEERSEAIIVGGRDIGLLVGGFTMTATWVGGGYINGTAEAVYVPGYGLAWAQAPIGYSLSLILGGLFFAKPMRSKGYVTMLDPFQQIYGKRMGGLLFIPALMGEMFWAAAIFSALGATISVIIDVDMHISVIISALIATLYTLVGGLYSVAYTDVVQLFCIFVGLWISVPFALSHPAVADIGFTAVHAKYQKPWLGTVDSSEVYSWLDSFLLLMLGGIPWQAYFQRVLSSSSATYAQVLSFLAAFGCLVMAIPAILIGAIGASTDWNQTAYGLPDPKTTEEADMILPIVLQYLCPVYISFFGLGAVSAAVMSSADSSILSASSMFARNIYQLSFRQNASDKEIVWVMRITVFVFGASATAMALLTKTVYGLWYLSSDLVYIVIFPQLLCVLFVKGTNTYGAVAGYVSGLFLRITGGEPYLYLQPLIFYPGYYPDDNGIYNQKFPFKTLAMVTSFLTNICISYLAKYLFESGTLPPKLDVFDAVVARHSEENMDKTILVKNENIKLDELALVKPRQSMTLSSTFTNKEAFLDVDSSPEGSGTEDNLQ
# Cl transport mod – KCC2 cotransporter modulators, thallium flux, primary screen, cell-based, HEK293 KCC2, FluoZin-2 fluorescence, MLSMR | B-score of Tl+ flux slope (higher = more flux/activation; lower = inhibition) at 10 µM | actives 2.2% (n = 190,000) | Solute carrier family 12 member 5 (Homo sapiens), Q9H2X9 | KCC2 cells, thallium flux FluoZin-2 fluorescence;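 active means thallium flux slope and its plate-corrected score both differing from the plate sample mean at a set confidence after two filtering rounds, in either direction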;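 further: slope of fluorescence scaled to starting intensity during 10 to 20 s after thallium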
# CHT inh – inhibitors of human choline transporter CHT; High affinity choline transporter 1 (Homo sapiens), Q9GZV3; CHT-expressing cells, membrane potential dye, choline response; stronger effect = lower value; B-score at 10 µM; actives 0.86% (n = 310,000); AID 488975, 2010;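 active means B-score over 3 SD under the library average, and starting fluorescence ratio not unusually high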;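 further: choline stimulus applied at its EC90 after an EC20 pre-addition; B-score computed on integrated fluorescence ratio after choline addition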
# Rad51 HR inh – human RAD51 strand exchange inhibitors, primary screen, biochemical, fluorescence; AID 1385, 2008; actives 0.085% (n = 200,000); inhibition, % at 10 µM; DNA repair protein RAD51 homolog 1 (Homo sapiens), Q06609; hRad51 DNA strand exchange, fluorescence dequenching;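 active means inhibition above 40% at the single screening dose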;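 further: 0% = DMSO control wells and 100% = blanks with heterologous ssDNA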
#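 material = hRad51 filaments on single-stranded DNA | timing = filaments 15 min 37 °C, then compound 30 min | signal = FRET fluorescence dequenching, excitation 485 nm, emission 520 nm | benchmarks = control wells and blank wells on each plate | evaluation = percent inhibition relative to plate controls and blanks | compound = 10 µM final, single point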
# CHT inh conf – CHT inhibitors, confirmation, cell-based, membrane potential dye, duplicate; shares compounds with CHT inh; CHT-expressing cells, choline membrane potential dye; LV-to-AA substituted CHT, HEK293 cells; CHT activity remaining % of control (stronger effect = lower value), % at 10 µM; actives 70% (n = 2,400); AID 493221, 2011;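 active means choline transporter activity left, mean of duplicates at 10 µM, below buffer-only control mean minus 3 SD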;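 further: depolarization triggered by choline at its EC90 following an EC20 pre-addition; 0% = hemicholinium-3 full block and 100% = buffer-only control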
# HEK293 MPD ctr – membrane potential effects in parental HEK293, counter-screen for CHT inhibitor project, cell-based, membrane potential dye; shares compounds with CHT inh; choline response; active = decrease or increase beyond buffer ±3SD; membrane potential ratio readout (active if shifted either direction beyond buffer ±3SD; no single direction) at 10 µM; actives 4% (n = 2,400); AID 493222, 2011;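 further: parental cells lack the transporter so any hit is non-specific; ratio is peak minus trough fluorescence over baseline after EC90 choline challenge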
# CHT activ conf – CHT activators, confirmation, cell-based, membrane potential dye, duplicate; shares compounds with CHT allo act; CHT-expressing cells, membrane potential dye fluorescence (FDSS); % of choline EC20–EC90 response window; HEK293 expressing CHT LV-AA mutant; choline added at its EC20; actives 91% (n = 2,500); activation, % at 10 µM;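 active means primary screen active, with duplicate mean activation above negative control mean plus 3 SD, cut at about 11% in these data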
# HEK293 MP dye – membrane potential response in parental HEK293 cells, counter-screen for CHT activator project, cell-based, membrane potential dye. shares compounds with CHT allo act. ratio readout change at 10 µM, hits read low. membrane potential dye fluorescence (FDSS); measured after EC20 choline addition. AID 623908, 2012. actives 62% (n = 2,500);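 active means duplicate-averaged ratio beyond 3 SD from buffer wells, up or down, though filed actives are nearly all decreases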
# The depositor's hits bear a star; i = inactive; x = no result given. The list is not random: actives were taken first. Their share in the collection is about 2.6%.
SMILES,CHT allo act,Cl transport mod,CHT inh,Rad51 HR inh,CHT activ conf,HEK293 MP dye,others
Cc1oc(C(C)(C)C)cc1C(=O)Nc1cccc(/C=C\C(=O)O)c1,i,-0.63,i,5,x,x,
COC(=O)Cc1cc(=O)n2[nH]c(C)c(-c3ccccc3)c2n1,i,x,i,-4,x,x,
CCN1CCN(c2cc(C)c3cc(NC(=S)N4CCCC4)ccc3n2)CC1,i,0.6,i,7,x,x,
CCC(C)Nc1nc2c(c(=O)[nH]c(=O)n2C)n1CCC(C)C (stereo unspecified),i,-1.2,-8.3*,2,x,x,CHT inh conf=i;HEK293 MPD ctr=i
CCc1ccc(NC(=O)C2CCN(S(=O)(=O)c3cccs3)CC2)cc1,i,x,i,x,x,x,
Cc1cccnc1NC(=O)C1CC(=O)N(c2ccc3c(c2)OCCO3)C1 (stereo unspecified),i,x,i,x,x,x,
COc1ccc(C(=O)CNC2=NCCC2)cc1,8.2*,0.57,i,3,57*,-47*,
COc1ccc(/C=C/CN2CCC(n3nccc3NC(=O)C3CCCC3)CC2)cc1,i,x,i,x,x,x,
COc1cc(/C=C(\C#N)c2nc3ccccc3s2)cc([N+](=O)[O-])c1O,x,-1.8,x,-16,x,x,
CCCC1=[N+](CC(=O)c2ccccc2)CCn2c(C)ccc21,8.1*,-0.055,i,-3,40*,i,
CC1(C)N=c2ccc([N+](=O)[O-])c(N)c2=[N+]1[O-],i,-0.039,i,-10,x,x,
OCCNc1c2ccccc2nc2ccccc12,6.3*,0.072,i,11,40*,-47*,
COc1ccc(CC(=O)Oc2ccc(F)cc2)cc1,i,x,i,x,x,x,
Cc1ccccc1N/N=C/c1c(C)nc2ccccn12,i,x,-13*,x,x,x,CHT inh conf=i;HEK293 MPD ctr=i
CCOC(=O)c1ccc2nc(C)cc(Nc3cccc(C(=O)O)c3)c2c1,i,x,i,x,27*,-25*,
O=C(N/N=C/c1ccncc1)c1cccc([N+](=O)[O-])c1,i,-1.6,i,2,49*,-51*,
Cc1nn(Cc2ccccc2Cl)c(C)c1NC(=O)c1noc2c1CCCCC2,i,x,-5.7*,-4,x,x,CHT inh conf=41%*;HEK293 MPD ctr=i
CCC(C)(C)NC(=O)CCn1c(-c2ccccc2)cc(C(C)=O)c1C,i,1.4,i,2,x,x,
CCn1c(C)[n+](Cc2ccccc2)c2ccc(C(=O)OC)cc21,10*,0.6,i,18,27*,-67*,
COc1cccc(C(c2nnnn2CCc2ccccc2)N2CCN(c3ccccc3)CC2)c1OC (stereo unspecified),6.8*,-1.6,i,-9,21*,i,
Cc1cc(C(=O)Nn2c(-c3ccncc3)nc3ccccc3c2=O)ccc1[N+](=O)[O-],i,0.87,i,2,x,x,
Cc1cc(C)nc(/N=C(\N)Nc2ccc(S(=O)(=O)Nc3nccc(C)n3)cc2)n1,7.2*,-0.25,i,-7,58*,-56*,
